Data from ChEMBL document CHEMBL1914409, “Cytotoxicity and gene expression profiles of novel synthesized steroid derivatives as chemotherapeutic anti-breast cancer agents” (Bioorg Med Chem, 2011).
pIC50: −log10 of the molar value. Active and inactive are the calls of the source. The rule behind the calls is not given here.

Tests used:
[1] = test system: MCF7; test: Cytotoxicity against human MCF7 cells assessed as growth inhibition at 12.5 ug/ml after 24 hrs by SRB assay; format: functional
How it was run: (§1)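 MCF-7 (ATCC) kept in RPMI-1640 with penicillin/streptomycin and FBS, used at 90% confluence and seeded at 5×10^4–10^5 cells/well. Exposed to 5, 12.5, 25 or 50 µg/mL of compound in DMSO for 24, 48 or 72 h, with vehicle-treated controls and 6 wells per concentration. Cells fixed in cold TCA and stained with 0.4% SRB; dye taken up in 10 mM Tris pH 10.5 and read at 564 nm. Result given as % growth inhibition versus control.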

[2] = test system: MCF7; test: Reduction in CYP19 mRNA expression in human MCF7 cells by RT-PCR relative to control; format: functional, cell-based
How it was run: (§2)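 RNA taken from MCF-7 cells after 48 h treatment in the cytotoxicity study, then oligo(dT)-primed reverse transcription (25 °C 10 min, 42 °C 1 h). Semi-quantitative PCR run with VEGF 40 cycles (59 °C annealing), CYP19 50 cycles (60 °C), hAP-2γ 20 cycles (65 °C) and β-actin 40 cycles (60 °C). Gel band intensity expressed as a ratio to β-actin; P<0.05.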

[3] = test system: MCF7; test: Reduction in AP-2 gamma mRNA expression in human MCF7 cells by RT-PCR relative to control; format: functional, cell-based; how it was run: as §2
[4] = test system: MCF7; test: Cytotoxicity against human MCF7 cells assessed as growth inhibition at 25 ug/ml after 24 hrs by SRB assay; format: functional; how it was run: as §1
[5] = test system: MCF7; test: Cytotoxicity against human MCF7 cells assessed as growth inhibition after 72 hrs by SRB assay; format: functional, cell-based; settings: MCF7, 72 h; how it was run: as §1
[6] = test system: MCF7; test: Cytotoxicity against human MCF7 cells assessed as growth inhibition at 25 ug/ml after 48 hrs by SRB assay; format: functional, cell-based; how it was run: as §1
[7] = test system: MCF7; test: Cytotoxicity against human MCF7 cells assessed as growth inhibition at 50 ug/ml after 24 hrs by SRB assay; format: functional, cell-based; how it was run: as §1
[8] = test system: MCF7; test: Reduction in VEGF mRNA expression in human MCF7 cells by RT-PCR relative to control; format: functional, cell-based; how it was run: as §2
[9] = test system: MCF7; test: Cytotoxicity against human MCF7 cells assessed as growth inhibition at 5 ug/ml after 72 hrs by SRB assay relative to control; format: functional; how it was run: as §1
[10] = test system: MCF7; test: Cytotoxicity against human MCF7 cells assessed as growth inhibition after 48 hrs by SRB assay; format: functional, cell-based; settings: MCF7, 48 h; how it was run: as §1
[11] = test system: MCF7; test: Cytotoxicity against human MCF7 cells assessed as growth inhibition after 24 hrs by SRB assay; format: functional, cell-based; settings: MCF7, 24 h; how it was run: as §1
[12] = test system: MCF7; test: Cytotoxicity against human MCF7 cells assessed as growth inhibition at 12.5 ug/ml after 48 hrs by SRB assay; format: functional, cell-based; how it was run: as §1
[13] = test system: MCF7; test: Cytotoxicity against human MCF7 cells assessed as growth inhibition at 50 ug/ml after 48 hrs by SRB assay; format: functional, cell-based; how it was run: as §1
[14] = test system: MCF7; test: Cytotoxicity against human MCF7 cells assessed as growth inhibition at 12.5 ug/ml after 72 hrs by SRB assay; format: functional; settings: MCF7, 72 h, read-out: GI; how it was run: as §1
[15] = test system: MCF7; test: Cytotoxicity against human MCF7 cells assessed as growth inhibition at 5 ug/ml after 48 hrs by SRB assay; format: functional, cell-based; how it was run: as §1

Row | SMILES | growth inhibition (GI) [1] | Activity [2] | Activity [3] | growth inhibition (GI) [4] | pIC50 [5] | growth inhibition (GI) [6] | growth inhibition (GI) [7] | Activity [8] | growth inhibition (GI) [9] | pIC50 [10] | pIC50 [11] | growth inhibition (GI) [12] | growth inhibition (GI) [13] | inhibition of growth at 12.5 µg/mL [14] [%] | inhibition of growth at 12.5 µg/mL ([1]; MCF7, 24 h, read-out: GI) [%] | inhibition of growth at 25 µg/mL ([4]; MCF7, 24 h, read-out: GI) [%] | growth inhibition (GI) [15] | inhibition of growth at 5 µg/mL ([9]; MCF7, 72 h, read-out: GI) [%]
1 | C[C@]12CC[C@H](O)C[C@@H]1CC[C@@H]1[C@@H]2CC[C@@]2(C)[C@H]1CC[C@]21OC1C(=O)c1ccccc1 (stereo partly specified) | Active | Active | Active | Active | 4.76 | Active | Active | Active | Active | 5.14 | 4.77 | Active | Active | – | – | – | – | –
2 | CC(=O)O[C@H]1CC[C@@]2(C)[C@@H](CC[C@@H]3[C@@H]2CC[C@]2(C)/C(=N/c4ccc(S(=O)(=O)N(CCO)c5ncccn5)cc4)CC[C@@H]32)C1 | Active | Active | Active | Active | 5.00 | Active | Active | Active | Active | 5.12 | 4.83 | Active | inactive | – | – | – | – | –
3 | CC(=O)O[C@H]1CC[C@@]2(C)[C@@H](CC[C@@H]3[C@@H]2CC[C@]2(C)c4nc(CC#N)sc4C[C@@H]32)C1 | – | Active | Active | – | 5.54 | Active | Active | Active | – | 5.60 | 5.54 | Active | Active | 91 | 91 | 85 | Active | 93
4 | CC(=O)O[C@H]1CC[C@@]2(C)[C@@H](CC[C@@H]3[C@@H]2CC[C@]2(C)/C(=N/C4CCNN=C4O)CC[C@@H]32)C1 (stereo partly specified) | – | Active | Active | Active | 4.94 | Active | Active | Active | Active | 5.00 | 4.73 | Active | Active | – | – | – | – | –
5 | C[C@]12CC[C@H]3[C@@H](CCC4=CC(=O)CC[C@@]43C)[C@@H]1CC[C@@H]2n1c(=S)n(-c2ccccc2)c(=O)c2ccccc21 | Active | Active | Active | Active | 4.76 | Active | Active | Active | Active | 4.90 | 4.88 | – | Active | – | – | – | – | –
6 | COc1cccc2c1C(=O)c1c(O)c3c(c(O)c1C2=O)C[C@@](O)(C(=O)CO)C[C@@H]3O[C@H]1C[C@H](N)[C@H](O)[C@H](C)O1 | – | Active | Active | – | – | – | – | Active | – | – | – | – | – | – | – | – | – | –
7 | C[C@]12CC[C@H]3[C@@H](CCC4=CC(=O)CC[C@@]43C)[C@@H]1CC[C@@H]2n1c(=S)n(-c2ccccc2)c(=O)c2cc(F)ccc21 | – | Active | Active | Active | 4.80 | Active | Active | Active | Active | 4.94 | 4.75 | – | Active | – | – | – | – | –
8 | C[C@]12CC[C@H]3[C@@H](CCC4=C[C@]5(CC[C@@]43C)OC5C(=O)c3ccccc3)[C@@H]1CC[C@@H]2O (stereo partly specified) | Active | Active | Active | Active | 4.92 | inactive | Active | Active | Active | 4.80 | 4.82 | – | Active | – | – | – | – | –
